Reference: ChEMBL document CHEMBL4177755, “Combating Drug-Resistant Fungi with Novel Imperfectly Amphipathic Palindromic Peptides” (J Med Chem, 2018)

Key:
Pichia kudriavzevii [1] = experiment: Fungicidal activity against Candida krusei cgmcc 2.1857 after 96 hrs; assay type: functional; conditions: cgmcc 2.1857, 96 h, read-out: MFC99.9
In short: (§1)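 Wells from the 48 h, 28 °C RPMI 1640/MOPS microdilution plates were plated on YM agar and incubated a further 48 h at 28 °C. MFC is the lowest concentration killing at least 99.9% of cells. Run in triplicate with three biological replicates.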

[2] = Cytotoxicity against HEK293T cells assessed as cell viability at 2 to 32 uM after 24 hrs by MTT assay relative to control; assay type: cell-based, HEK-293T; conditions: human, read-out: Activity
In short: (§2)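 MTT viability assay. RAW264.7 or HEK293T cells at (1.0−2.0) × 10^5 per well were exposed to a peptide concentration series for 24 h at 37 °C in 5% CO2. MTT was then added at 0.5 mg/mL final for 4 h; formazan was dissolved in DMSO and read at 570 nm. Results average three independent trials.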

Staphylococcus aureus [3] = experiment: Bactericidal activity against Staphylococcus aureus ATCC 29213; assay type: functional; conditions: read-out: MBC99.9
In short: (§3)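 Wells from the 24 h, 37 °C MHB microdilution plates (bacteria at a final (0.5−1) × 10^5 CFU/mL; peptide diluted in 0.2% BSA) were plated on agar and incubated overnight. MBC is the lowest concentration killing >99.9% of cells. Each test was reproduced at least 3 times.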

[4] = Bactericidal activity against Salmonella pullorum ATCC 7913; assay type: functional, Salmonella enterica subsp. enterica serovar Pullorum; conditions: Salmonella enterica, read-out: MBC99.9; in short: as §3
Candida albicans [5] = experiment: Antifungal activity against Candida albicans cgmcc 2.2086 in presence of NaCl by broth dilution method; assay type: functional
Candida albicans [6] = experiment: Antifungal activity against fluconazole-resistant Candida albicans 56452 after 48 hrs by broth microdilution method; assay type: functional; conditions: Candida albicans, 56452, 48 h
In short: (§4)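 Modified CLSI M27-A2 broth microdilution. Yeast at (0.5−1) × 10^3 CFU/mL in MOPS-buffered RPMI 1640 was mixed 1:1 with peptide serially diluted in 0.2% BSA and incubated 48 h at 28 °C. Absorbance was read at 492 nm; MIC is the lowest concentration inhibiting 95% of growth. Triplicate, three biological replicates.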

[7] = tested on: Staphylococcus epidermidis; experiment: Bactericidal activity against Staphylococcus epidermidis ATCC 12228; assay type: functional; conditions: read-out: MBC99.9; in short: as §3
Staphylococcus aureus [8] = experiment: Bactericidal activity against methicillin-resistant Staphylococcus aureus ATCC 4330; assay type: functional; conditions: read-out: MBC99.9
In short: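 Bacteria at (0.5−1) × 10^5 CFU/mL in MHB were exposed to serially diluted peptide (0.2% BSA) for 24 h at 37 °C, then 50 μL aliquots were plated on agar overnight. MBC is the lowest concentration killing >99.9% of cells. At least 3 repeats.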

Candida albicans [9] = experiment: Antifungal activity against Candida albicans cgmcc 2.2086 in presence of CaCl2 by broth dilution method; assay type: functional
Erythrocyte = experiment: Hemolytic activity in human RBC after 1 hr; assay type: ADME, cell-based
In short: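 Fresh human erythrocytes, diluted 10-fold in PBS pH 7.4, were mixed with equal volumes of peptide and held 1 h at 37 °C. After centrifugation at 1000g, supernatant hemoglobin was read at 576 nm. PBS set 0% and 0.1% Triton X-100 set 100% lysis. MHC is the concentration causing 10% hemolysis. At least three experiments were run, each in technical triplicate.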

Candida albicans [10] = experiment: Fungicidal activity against Candida albicans SP3903 after 96 hrs; assay type: functional; conditions: SP3903, 96 h, read-out: MFC99.9
In short: (§5)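 After the 48 h, 28 °C broth microdilution in MOPS-buffered RPMI 1640 (inoculum (0.5−1) × 10^3 CFU/mL), 50 μL from each well was plated on YM agar for a further 48 h at 28 °C. MFC is the lowest concentration killing at least 99.9% of cells. Triplicate, three biological replicates.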

[11] = Antibacterial activity against Salmonella pullorum ATCC 7913 after 24 hrs; assay type: functional, Salmonella enterica subsp. enterica serovar Pullorum; conditions: Salmonella enterica, ATCC 7913, 24 h
In short: (§6)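 Broth microdilution. Mid-log bacteria in MHB at a final (0.5−1) × 10^5 CFU/mL were mixed with equal volumes of peptide serially diluted in 0.2% BSA. Plates were incubated 24 h at 37 °C and read at A492. MIC is the lowest concentration inhibiting 95% of growth. Each test was repeated at least 3 times.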

Candida albicans [12] = experiment: Fungicidal activity against Candida albicans SP3902 after 96 hrs; assay type: functional; conditions: SP3902, 96 h, read-out: MFC99.9; in short: as §5
Candida tropicalis [13] = experiment: Fungicidal activity against Candida tropicalis cgmcc 2.1975 after 96 hrs; assay type: functional; conditions: cgmcc 2.1975, 96 h, read-out: MFC99.9; in short: as §1
Candida albicans [14] = experiment: Antifungal activity against Candida albicans 58288 after 48 hrs by broth microdilution method; assay type: functional; conditions: Candida albicans, 58288, 48 h; in short: as §4
Candida albicans [15] = experiment: Antifungal activity against fluconazole-resistant Candida albicans 17546 after 48 hrs by broth microdilution method; assay type: functional; conditions: Candida albicans, 17546, 48 h; in short: as §4
Pichia kudriavzevii [16] = experiment: Antifungal activity against Candida krusei cgmcc 2.1857 after 48 hrs by broth microdilution method; assay type: functional; conditions: cgmcc 2.1857, 48 h
In short: (§7)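 Modified CLSI M27-A2 broth microdilution. Yeast were suspended in MOPS-buffered RPMI 1640 at a final (0.5−1) × 10^3 CFU/mL and mixed 1:1 with peptide serially diluted in 0.2% BSA. Plates were incubated 48 h at 28 °C and read at A492. MIC is the lowest concentration giving 95% inhibition. Run in triplicate with three biological replicates.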

Candida albicans [17] = experiment: Fungicidal activity against Candida albicans isolated from alveolar fluid after 96 hrs; assay type: functional; conditions: read-out: MFC99.9; in short: as §5
Candida parapsilosis = experiment: Fungicidal activity against Candida parapsilosis cgmcc 2.3989 after 96 hrs; assay type: functional; conditions: Lodderomyces parapsilosis, cgmcc 2.3989, 96 h; read-out: MFC99.9; in short: as §1
Staphylococcus aureus [18] = experiment: Bactericidal activity against Staphylococcus aureus ATCC 25923; assay type: functional; conditions: read-out: MBC99.9; in short: as §3
Candida albicans [19] = experiment: Fungicidal activity against Candida albicans SP3876 after 96 hrs; assay type: functional; conditions: SP3876, 96 h, read-out: MFC99.9; in short: as §5
Escherichia coli [20] = experiment: Antibacterial activity against Escherichia coli 1005 after 24 hrs; assay type: functional; conditions: Escherichia coli, 1005, 24 h; in short: as §6
Candida tropicalis [21] = experiment: Antifungal activity against Candida tropicalis cgmcc 2.1975 after 48 hrs by broth microdilution method; assay type: functional; conditions: cgmcc 2.1975, 48 h; in short: as §7
Candida albicans [22] = experiment: Antifungal activity against Candida albicans SP3902 after 48 hrs by broth microdilution method; assay type: functional; conditions: SP3902, 48 h; in short: as §4
[23] = Cytotoxicity against mouse RAW264.7 cells assessed as cell viability at 2 to 32 uM after 24 hrs by MTT assay relative to control; assay type: cell-based; conditions: read-out: Activity; in short: as §2
Candida albicans [24] = experiment: Antifungal activity against Candida albicans cgmcc 2.2086 in presence of NH4Cl by broth dilution method; assay type: functional
Candida albicans [25] = experiment: Antifungal activity against Candida albicans cgmcc 2.2086 after 48 hrs by broth microdilution method; assay type: functional; conditions: cgmcc 2.2086, 48 h; in short: as §4
Escherichia coli [26] = experiment: Antibacterial activity against Escherichia coli ATCC 25922 after 18 hrs in presence of ZnCl2 by broth dilution method; assay type: functional; conditions: ATCC 25922, 18 h
Candida albicans [27] = experiment: Antifungal activity against Candida albicans cgmcc 2.2086 in presence of ZnCl2 by broth dilution method; assay type: functional

Substance	MFC (Pichia kudriavzevii [1]) [µM]	viability at 24 h, up to 32 µM [2] [%]	MBC (Staphylococcus aureus [3]) [µM]	MBC [4] [µM]	MIC (Candida albicans [5]) [µM]	MIC95 (Candida albicans [6]) [µM]	MBC [7] [µM]	MBC (Staphylococcus aureus [8]) [µM]	MIC (Candida albicans [9]) [µM]	HC10 (Erythrocyte) [µM]	MFC (Candida albicans [10]) [µM]	MIC95 [11] [µM]	MFC (Candida albicans [12]) [µM]	MFC (Candida tropicalis [13]) [µM]	MIC95 (Candida albicans [14]) [µM]	MIC95 (Candida albicans [15]) [µM]	MIC95 (Pichia kudriavzevii [16]) [µM]	MFC (Candida albicans [17]) [µM]	MFC (Candida parapsilosis) [µM]	MBC (Staphylococcus aureus [18]) [µM]	other results
H-WWRRWRRWW-NH2	4	70 to 80	16	16	16	8	8	4	16	> 128	4	8	8	8	8	2	4	16	64	8	MFC (Candida albicans [19]): 4 µM; MIC95 (Escherichia coli [20]): 4 µM; MIC95 (Candida tropicalis [21]): 4 µM; MIC95 (Candida albicans [22]): 8 µM; viability at 24 h, up to 32 µM [23]: 70 to 80%; MIC (Candida albicans [24]): 8 µM; MIC95 (Candida albicans [25]): 8 µM; MIC (Escherichia coli [26]): 16 µM; MIC (Candida albicans [27]): 8 µM
H-RWWRRWRRWWR-NH2	4	70 to 80	8	8	16	8	8	8	8	> 128	2	4	4	4	2	4	2	8	32	16	MFC (Candida albicans [19]): 2 µM; MIC95 (Escherichia coli [20]): 8 µM; MIC95 (Candida tropicalis [21]): 2 µM; MIC95 (Candida albicans [22]): 4 µM; viability at 24 h, up to 32 µM [23]: 70 to 80%; MIC (Candida albicans [24]): 4 µM; MIC95 (Candida albicans [25]): 4 µM; MIC (Escherichia coli [26]): 16 µM; MIC (Candida albicans [27]): 4 µM
